ChEMBL document CHEMBL3045605, “Synthesis and anticancer evaluation of novel 3,5-diaryl-thiazolo[4,5-d]pyrimidin-2-one derivatives” (2013)
Blank lines part the entries; values can stand above or below the compound they belong to.

Columns and labels:
Type in all cases: functional
COLO 205 = test: Anticancer activity against Homo sapiens (human) COLO205 cells by SRB assay
Method in brief: (§1)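 NCI 60-line panel, five tenfold dilutions from 10−4 to 10−8 M, growth read by sulforhodamine B staining against untreated controls. From the dose–response per line: GI50 (molar concentration giving half growth inhibition), TGI (molar concentration giving total growth inhibition, cytostatic) and LC50 (molar concentration killing 50% of initial cells, cytotoxic).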

NCI-H460 = test: Anticancer activity against Homo sapiens (human) NCI-H460 cells by SRB assay
Method in brief: (§2)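 Five-dose NCI 60-cell-line panel testing at tenfold dilutions from 10−4 to 10−8 M, with growth read by sulforhodamine B protein staining. For each cell line: GI50 is the molar concentration giving half growth inhibition; TGI is total growth inhibition (cytostatic); LC50 is the molar concentration killing 50% of the initial cells (cytotoxic).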

NCI-H522 [1] = test: Anticancer activity against Homo sapiens (human) NCI-H522 cells by SRB assay; method in brief: as §2
[2] = Anticancer activity against Homo sapiens (human) NCI-322M cells by SRB assay; method in brief: as §2
HOP-92 = test: Anticancer activity against Homo sapiens (human) HOP92 cells by SRB assay; method in brief: as §1
NCI-H23 = test: Anticancer activity against Homo sapiens (human) NCI-H23 cells by SRB assay; method in brief: as §2
HOP-62 = test: Anticancer activity against Homo sapiens (human) HOP62 cells by SRB assay; method in brief: as §1
A549 = test: Anticancer activity against Homo sapiens (human) A549/ATCC cells by SRB assay; method in brief: as §1
EKVX = test: Anticancer activity against Homo sapiens (human) EKVX cells by SRB assay; method in brief: as §1
SR [3] = test: Anticancer activity against Homo sapiens (human) SR cells by SRB assay
Method in brief: (§3)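 NCI five-dose follow-up on the 60-line human tumour panel at tenfold dilutions from 10−4 to 10−8 M, with growth read by sulforhodamine B protein assay against untreated controls. For each cell line, GI50 (half growth inhibition), TGI (total growth inhibition) and LC50 (50% death of initial cells) are calculated as molar concentrations.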

[4] = Anticancer activity against Homo sapiens (human) RPMI8266 cells by SRB assay; method in brief: as §2
K562 [5] = test: Anticancer activity against Homo sapiens (human) K562 cells by SRB assay; method in brief: as §1
CCRF-CEM [6] = test: Anticancer activity against Homo sapiens (human) CCRF-CEM cells by SRB assay; method in brief: as §1
ACHN = test: Anticancer activity against Homo sapiens (human) ACHN cells by SRB assay; method in brief: as §1
786-0 = test: Anticancer activity against Homo sapiens (human) 786-0 cells by SRB assay; method in brief: as §1
NCI/ADR-RES = test: Anticancer activity against Homo sapiens (human) NCI/ADR-RES cells by SRB assay; method in brief: as §2
SK-OV-3 = test: Anticancer activity against Homo sapiens (human) SKOV3 cells by SRB assay; method in brief: as §2
OVCAR-8 = test: Anticancer activity against Homo sapiens (human) OVCAR8 cells by SRB assay; method in brief: as §2
OVCAR-5 = test: Anticancer activity against Homo sapiens (human) OVCAR5 cells by SRB assay; method in brief: as §2
OVCAR-4 = test: Anticancer activity against Homo sapiens (human) OVCAR4 cells by SRB assay; method in brief: as §2
OVCAR-3 = test: Anticancer activity against Homo sapiens (human) OVCAR3 cells by SRB assay; method in brief: as §2
IGROV-1 = test: Anticancer activity against Homo sapiens (human) IGROV1 cells by SRB assay; method in brief: as §1
UACC-62 = test: Anticancer activity against Homo sapiens (human) UACC62 cells by SRB assay; method in brief: as §3
SK-MEL-5 = test: Anticancer activity against Homo sapiens (human) SK-MEL-5 cells by SRB assay; method in brief: as §2
UACC-257 = test: Anticancer activity against Homo sapiens (human) UACC257 cells by SRB assay; method in brief: as §3
SK-MEL-28 = test: Anticancer activity against Homo sapiens (human) SK-MEL-28 cells by SRB assay; method in brief: as §2
SK-MEL-2 = test: Anticancer activity against Homo sapiens (human) SK-MEL-2 cells by SRB assay; method in brief: as §2
MDA-MB-435 = test: Anticancer activity against Homo sapiens (human) MDA-MB-435 cells by SRB assay; method in brief: as §2
M14 = test: Anticancer activity against Homo sapiens (human) M14 cells by SRB assay; method in brief: as §1
Malme-3M = test: Anticancer activity against Homo sapiens (human) MALME-3M cells by SRB assay; method in brief: as §1
SNB-75 = test: Anticancer activity against Homo sapiens (human) SNB75 cells by SRB assay; method in brief: as §2
U-251 = test: Anticancer activity against Homo sapiens (human) U251 cells by SRB assay; method in brief: as §3
SNB-19 = test: Anticancer activity against Homo sapiens (human) SNB19 cells by SRB assay; method in brief: as §2
SF-539 = test: Anticancer activity against Homo sapiens (human) SF539 cells by SRB assay; method in brief: as §2
SF-295 = test: Anticancer activity against Homo sapiens (human) SF295 cells by SRB assay; method in brief: as §2
SF-268 = test: Anticancer activity against Homo sapiens (human) SF268 cells by SRB assay; method in brief: as §2
KM12 = test: Anticancer activity against Homo sapiens (human) KM12 cells by SRB assay; method in brief: as §1
SW-620 [7] = test: Anticancer activity against Homo sapiens (human) SW620 cells by SRB assay; method in brief: as §3
HT-29 = test: Anticancer activity against Homo sapiens (human) HT-29 cells by SRB assay; method in brief: as §1
HCT-15 = test: Anticancer activity against Homo sapiens (human) HCT15 cells by SRB assay; method in brief: as §1
HCT-116 [8] = test: Anticancer activity against Homo sapiens (human) HCT116 cells by SRB assay; method in brief: as §1
T47D = test: Anticancer activity against Homo sapiens (human) T47D cells by SRB assay; method in brief: as §3
BT-549 = test: Anticancer activity against Homo sapiens (human) BT549 cells by SRB assay; method in brief: as §1
Hs-578T = test: Anticancer activity against Homo sapiens (human) Hs 578T cells by SRB assay; method in brief: as §1
MCF7 = test: Anticancer activity against Homo sapiens (human) MCF7 cells by SRB assay; method in brief: as §1
DU-145 = test: Anticancer activity against Homo sapiens (human) DU145 cells by SRB assay; method in brief: as §1
RXF 393 = test: Anticancer activity against Homo sapiens (human) RXF393 cells by SRB assay; method in brief: as §2
PC-3 = test: Anticancer activity against Homo sapiens (human) PC3 cells by SRB assay; method in brief: as §2
UO-31 = test: Anticancer activity against Homo sapiens (human) UO31 cells by SRB assay; method in brief: as §3
SN12C = test: Anticancer activity against Homo sapiens (human) SN12C cells by SRB assay; method in brief: as §2
TK-10 = test: Anticancer activity against Homo sapiens (human) TK10 cells by SRB assay; method in brief: as §3
CAKI-1 [9] = test: Anticancer activity against Homo sapiens (human) CAKI-1 cells by SRB assay; method in brief: as §1
A498 = test: Anticancer activity against Homo sapiens (human) A498 cells by SRB assay; method in brief: as §1
HCT-116 [10] = test: Anticancer activity against Homo sapiens (human) HCT116 cells assessed as cell growth at 10 uM by SRB assay; details: read-out: Activity
Method in brief: (§4)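 NCI 60-cell human tumour panel (nine cancer types) screened at one concentration, 10−5 M. Cell growth estimated by sulforhodamine B protein staining and reported as percent growth of treated cells relative to untreated controls.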

SR [11] = test: Anticancer activity against Homo sapiens (human) SR cells assessed as cell growth at 10 uM by SRB assay; details: read-out: Activity
Method in brief: (§5)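 NCI 60-cell human tumour panel (leukemia, melanoma, lung, colon, CNS, breast, ovarian, prostate, renal lines) given a single 10−5 M dose. Growth is expressed as percent growth of treated cells relative to untreated controls, with cell growth/viability estimated by sulforhodamine B protein staining.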

K562 [12] = test: Anticancer activity against Homo sapiens (human) K562 cells assessed as cell growth at 10 uM by SRB assay; details: read-out: Activity; method in brief: as §4
CAKI-1 [13] = test: Anticancer activity against Homo sapiens (human) CAKI-1 cells assessed as cell growth at 10 uM by SRB assay; details: read-out: Activity; method in brief: as §4
NCI-H522 [14] = test: Anticancer activity against Homo sapiens (human) NCI-H522 cells assessed as cell growth at 10 uM by SRB assay; details: read-out: Activity
Method in brief: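 Single-dose screen in the NCI 60-human-tumour-cell-line panel (nine cancer types) at 10−5 M. Cell growth was estimated by sulforhodamine B protein staining and reported as percent growth of treated cells relative to untreated controls.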

CCRF-CEM [15] = test: Anticancer activity against Homo sapiens (human) CCRF-CEM cells assessed as cell growth at 10 uM by SRB assay; details: read-out: Activity; method in brief: as §4
LOX IMVI = test: Anticancer activity against Homo sapiens (human) LOXIMVI cells assessed as cell growth at 10 uM by SRB assay; details: read-out: Activity; method in brief: as §4
SW-620 [16] = test: Anticancer activity against Homo sapiens (human) SW620 cells assessed as cell growth at 10 uM by SRB assay; details: read-out: Activity; method in brief: as §5

- GI50 (COLO 205): 2510 nM
- GI50 (NCI-H460): 1000 nM
- GI50 (NCI-H522 [1]): 2000 nM
- GI50 (NCI-H23): 3160 nM
- GI50 (A549): 5010 nM
- GI50 (K562 [5]): 100000 nM
- GI50 (CCRF-CEM [6]): 316 nM
- GI50 (ACHN): 3980 nM
- GI50 (786-0): 1580 nM
- GI50 (SK-OV-3): 501 nM
- GI50 (OVCAR-8): 398 nM
- GI50 (OVCAR-5): 501 nM
- GI50 (OVCAR-4): 5010 nM
- GI50 (OVCAR-3): 1580 nM
- GI50 (SK-MEL-5): 2510 nM
- GI50 (SK-MEL-28): 6310 nM
- GI50 (SK-MEL-2): 1580 nM
- GI50 (MDA-MB-435): 501 nM
- GI50 (U-251): 10000 nM
- GI50 (SW-620 [7]): 3980 nM
- GI50 (HT-29): 1260 nM
- GI50 (HCT-15): 2510 nM
- GI50 (HCT-116 [8]): 631 nM
- GI50 (T47D): 10000 nM
- GI50 (BT-549): 1260 nM
- GI50 (MCF7): 501 nM
- GI50 (DU-145): 501 nM
- GI50 (PC-3): 3160 nM
Compound: Nc1nc2[nH]cnc2c(=S)[nH]1 [THIOGUANINE]
- GI50 [2]: 25100 nM
- GI50 (HOP-92): 1580 nM
- GI50 (HOP-62): 794 nM
- GI50 (EKVX): 3980 nM
- GI50 (SR [3]): 631 nM
- GI50 [4]: 1260 nM
- GI50 (NCI/ADR-RES): 398 nM
- GI50 (IGROV-1): 6310 nM
- GI50 (UACC-62): 398 nM
- GI50 (UACC-257): 6310 nM
- GI50 (M14): 631 nM
- GI50 (Malme-3M): 3160 nM
- GI50 (SNB-75): 1000 nM
- GI50 (SNB-19): 79400 nM
- GI50 (SF-539): 631 nM
- GI50 (SF-295): 1260 nM
- GI50 (SF-268): 1260 nM
- GI50 (KM12): 3160 nM
- GI50 (Hs-578T): 6310 nM
- GI50 (RXF 393): 501 nM
- GI50 (UO-31): 794 nM
- GI50 (SN12C): 7940 nM
- GI50 (TK-10): 501 nM
- GI50 (CAKI-1 [9]): 316 nM
- GI50 (A498): 25100 nM

Compound: O=c1sc2c(Cl)nc(-c3ccc(F)cc3)nc2n1-c1ccccc1
- growth at 10 µM (HCT-116 [10]): 40.5%
- growth at 10 µM (SR [11]): 28.6%
- growth at 10 µM (K562 [12]): 35.8%
- growth at 10 µM (CAKI-1 [13]): 41.8%

Compound: O=c1sc2c(Cl)nc(-c3ccc(Cl)cc3)nc2n1-c1ccccc1
- growth at 10 µM (HCT-116 [10]): 29.3%
- growth at 10 µM (NCI-H522 [14]): 5.19%
- growth at 10 µM (SR [11]): 21.5%
- growth at 10 µM (K562 [12]): 34.6%
- growth at 10 µM (CCRF-CEM [15]): 33.6%
- growth at 10 µM (LOX IMVI): 24.4%
- growth at 10 µM (SW-620 [16]): 47.6%

Compound: O=c1[nH]c(-c2ccccc2)nc2c1sc(=O)n2-c1ccccc1
- growth at 10 µM (CAKI-1 [13]): 26.8%
